According to ChEMBL document CHEMBL1130131, “12,13-isotaxanes: synthesis of new potent analogs and X-ray crystallographic confirmation of structure” (J Med Chem, 1997):

Experiments:
[1] = system: A2780; assay: Concentration of compound to inhibit the growth of human A2780 ovarian carcinoma cells(in vitro); format: functional, cell-based
[2] = system: B16; assay: Concentration inducing 20% mitotic index for mitotic block in murine B16 melanoma cells; format: functional, Mus musculus
How it was run: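 B16 melanoma cells were treated in culture, and mitotic index was measured by a method adapted from earlier work. The value is the drug concentration giving a 20% mitotic index.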

[3] = system: Mus musculus; assay: % T/C(is ratio of median survival time in the group receiving the optimal dose to median survival time in the vehicle control group X 100.) is measured in B16 melanoma cells at the dose of 50 ng/kg on the days 1 and 3(experiment 1); format: functional
How it was run: (§1)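 B6D2F1 mice bearing intraperitoneally implanted B16 melanoma (method adapted from earlier work); test agent given iv on days 1 and 3, optimal total dose reported in ng/kg. %T/C = median survival time of the optimal-dose group divided by median survival time of the vehicle control group × 100. Values are individual results from two separate experiments.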

[4] = system: Mus musculus; assay: % T/C(is ratio of median survival time in the group receiving the optimal dose to median survival time in the vehicle control group X 100.) is measured in B16 melanoma cells at the dose of 50 ng/kg on the days 1 and 3(experiment 2); format: functional; how it was run: as §1
[5] = system: Mus musculus; assay: % T/C was measured in B6D2F1 mice bearing ip-implanted B16 melanoma cells at the dose of 100n g/kg on the days 1 and 3; format: functional
How it was run: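 B6D2F1 mice bearing intraperitoneally implanted B16 melanoma received compound iv on days 1 and 3, with the total dose stated. %T/C = median survival time at the optimal dose ÷ median survival time of vehicle-treated controls × 100. The method was adapted from earlier work.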

| Compound | IC50 [1] [nM] | Concentration giving 20% mitotic index [2] [nM] | T/C [3] [%] | T/C [4] [%] | T/C [5] [%] |
| --- | --- | --- | --- | --- | --- |
| CC(=O)O[C@H]1C(=O)[C@]2(C)C=CC3OC[C@@]3(OC(C)=O)C2[C@H](OC(=O)c2ccccc2)[C@]2(O)CC(OC(=O)[C@H](O)[C@@H](NC(=O)OC(C)(C)C)c3ccccc3)=C(C)C1C2(C)C (some centres undefined) | 1.2 | 10 | 181 | 181 | – |
| CC(=O)O[C@@]12COC1C[C@@H]1C[C@@]13C(=O)[C@H](O)C1C(C)=C(OC(=O)[C@H](O)[C@@H](NC(=O)OC(C)(C)C)c4ccccc4)C[C@@](O)([C@@H](OC(=O)c4ccccc4)C23)C1(C)C (some centres undefined) | 1.9 | 7 | 184 | 210 | – |
| CC(=O)O[C@H]1C(=O)[C@]2(C)C=CC3OC[C@@]3(OC(C)=O)C2[C@H](OC(=O)c2ccccc2)[C@]2(O)CC(OC(=O)[C@H](O)[C@@H](NC(=O)NC(C)(C)C)c3ccccc3)=C(C)C1C2(C)C (some centres undefined) | 0.5 | 10 | 232 | 241 | – |
| CC(=O)O[C@H]1C(=O)[C@]23C[C@H]2CC2OC[C@@]2(OC(C)=O)C3[C@H](OC(=O)c2ccccc2)[C@]2(O)CC(OC(=O)[C@H](O)[C@@H](NC(=O)NC(C)(C)C)c3ccccc3)=C(C)C1C2(C)C (some centres undefined) | 0.6 | 10 | 213 | 225 | – |
| CC(=O)O[C@@]12CO[C@@H]1C[C@H](O)[C@@]1(C)C(=O)[C@H](O)C3=C(C)[C@@H](OC(=O)[C@H](O)[C@@H](NC(=O)OC(C)(C)C)c4ccccc4)C[C@@](O)([C@@H](OC(=O)c4ccccc4)[C@H]21)C3(C)C.O.O.O [DOCETAXEL] | 1.8 | 15 | – | – | 177 |
